Laboratory results from paper PMC11100557 (Science Advances, 2024).

Experiments:
KIN10 mutant 3 = KIN10 mutant 3 (Arabidopsis thaliana, UniProt Q38997, K63A/K69A/L73A/R65A/R66A); assay: MST binding of ATP to KIN10 mutant 3; conditions: fig. S5
How it was run: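 KIN10 kinase-domain mutant 3 (K63A-R65A-R66A-K69A-L73A), N-His6, expressed in E. coli BL21(DE3), Ni-NTA purified. Protein labeled with NT647 via NHS coupling to lysines (30 min on ice), free dye removed by size exclusion into MST buffer (50 mM phosphate pH 7.4, 150 mM NaCl, MgCl2, 1 mM DTT, 0.05% Tween 20).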

WT KIN10 [1] = target: T1, WT KIN10 (Arabidopsis thaliana, UniProt Q38997); assay: MST binding of T6P to WT KIN10 kinase domain
T1 sequence (Q38997 19-271 limits assumed): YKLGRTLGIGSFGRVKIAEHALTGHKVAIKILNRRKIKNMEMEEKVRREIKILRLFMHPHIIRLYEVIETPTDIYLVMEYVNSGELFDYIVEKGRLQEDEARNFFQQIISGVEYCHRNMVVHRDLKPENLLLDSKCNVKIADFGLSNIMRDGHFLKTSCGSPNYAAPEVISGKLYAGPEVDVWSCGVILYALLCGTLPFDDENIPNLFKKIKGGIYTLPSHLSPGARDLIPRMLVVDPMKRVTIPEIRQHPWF

KIN10 R66A = KIN10 R66A (Arabidopsis thaliana, UniProt Q38997, R66A); assay: MST binding of T6P to KIN10 R66A
Sequence of KIN10 R66A (Q38997 19-271 R66A limits assumed): as the sequence (Q38997 19-271 limits assumed) above, with R48A counted along it
How it was run: (§1)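 N-terminal His6-tagged recombinant KIN10 was expressed in E. coli BL21(DE3), Ni-NTA purified, and NT647-labelled on lysines via NHS coupling. Free dye was removed by size exclusion into MST buffer (50 mM phosphate pH 7.4, 150 mM NaCl, 1 mM DTT, 0.05% Tween 20). 100 nM labelled protein was titrated with serially diluted T6P. Microscale thermophoresis was run at 25°C, 40% MST power and 80% LED power.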

[2] = target: KIN10 mutant 2 (R52A-R53A-K54A-K56A) (Arabidopsis thaliana, UniProt Q38997, K54A/K56A/R52A/R53A); assay: MST binding of T6P to KIN10 mutant 2
Sequence of KIN10 mutant 2 (R52A-R53A-K54A-K56A) (Q38997 19-271 R52A/R53A/K54A/K56A limits assumed): as the sequence (Q38997 19-271 limits assumed) above, with R34A, R35A, K36A, K38A counted along it
How it was run: (§2)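 Alanine-substituted KIN10 kinase domain was made by overlap PCR and cloned into pET28a. It was expressed with an N-terminal His6 tag in E. coli BL21(DE3) and Ni-NTA purified. Protein was NT647-NHS labelled and desalted into phosphate buffer pH 7.4 with NaCl, DTT and Tween 20. 100 nM labelled protein was mixed with a T6P serial dilution, and MST was read at 25°C (40% MST, 80% LED power).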

[3] = target: plant α-catalytic subunit of SnRK1 (Arabidopsis thaliana, UniProt Q38997); assay: Inhibition of the SnRK1 α-catalytic subunit by sugar phosphates; format: biochemical; conditions: table S4
Sequence of plant α-catalytic subunit of SnRK1 (Q38997 19-271 limits assumed): as the sequence (Q38997 19-271 limits assumed) above

[4] = target: KIN10 mutant 1 (R23A-R32A-K34A) (Arabidopsis thaliana, UniProt Q38997, K34A/R23A/R32A); assay: MST binding of T6P to KIN10 mutant 1
Sequence of KIN10 mutant 1 (R23A-R32A-K34A) (Q38997 19-271 R23A/R32A/K34A limits assumed): as the sequence (Q38997 19-271 limits assumed) above, with R5A, R14A, K16A counted along it
How it was run: as §2

[5] = target: T2, KIN10 mutant 3 (K63A-R65A-R66A-K69A-L73A) (Arabidopsis thaliana, UniProt Q38997, K63A/K69A/L73A/R65A/R66A); assay: KIN10 kinase activity assay with SPS peptide, mutant 3; format: biochemical; conditions: 1 mM T6P, 50 nM KIN10 mutant 3 plus 50 nM GRIK1
T2 sequence (Q38997 19-271 K63A/R65A/R66A/K69A/L73A limits assumed): as the sequence (Q38997 19-271 limits assumed) above, with K45A, R47A, R48A, K51A, L55A counted along it

[6] = target: T2, KIN10 mutant 3 (K63A-R65A-R66A-K69A-L73A); assay: MST binding of T6P to KIN10 mutant 3
WT KIN10 [7] = target: T1, WT KIN10; assay: KIN10 kinase activity assay with SPS peptide, WT KIN10; format: biochemical
GRIK1-KIN10 = conditions: MST; ref Zhai et al. ([9]); cited from earlier work
KIN10 K63A-R66A-R141A = KIN10 K63A-R66A-R141A (Arabidopsis thaliana, UniProt Q38997, K63A/R141A/R66A); assay: biochemical; format: binding
Sequence of KIN10 K63A-R66A-R141A (Q38997 19-271 K63A/R66A/R141A limits assumed): as the sequence (Q38997 19-271 limits assumed) above, with K45A, R48A, R123A counted along it

KIN10 R141A = KIN10 R141A (Arabidopsis thaliana, UniProt Q38997, R141A); assay: MST binding of T6P to KIN10 R141A
Sequence of KIN10 R141A (Q38997 19-271 R141A limits assumed): as the sequence (Q38997 19-271 limits assumed) above, with R123A counted along it
How it was run: as §1

KIN10 mutant 2 = KIN10 mutant 2 (Arabidopsis thaliana, UniProt Q38997, K54A/K56A/R52A/R53A); assay: KIN10 kinase activity assay with SPS peptide, mutant 2; format: biochemical; conditions: 1 mM T6P, 200 ng KIN10 mutant 2 and 200 ng GRIK1
Sequence of KIN10 mutant 2 (Q38997 19-271 R52A/R53A/K54A/K56A limits assumed): as the sequence (Q38997 19-271 limits assumed) above, with R34A, R35A, K36A, K38A counted along it

KIN10 K63A = KIN10 K63A (Arabidopsis thaliana, UniProt Q38997, K63A); assay: MST binding of T6P to KIN10 K63A
Sequence of KIN10 K63A (Q38997 19-271 K63A limits assumed): as the sequence (Q38997 19-271 limits assumed) above, with K45A counted along it
How it was run: as §1

KIN10 mutant 1 = KIN10 mutant 1 (Arabidopsis thaliana, UniProt Q38997, K34A/R23A/R32A); assay: KIN10 kinase activity assay with SPS peptide, mutant 1; format: biochemical; conditions: 1 mM T6P, 200 ng KIN10 mutant 1 and 200 ng GRIK1
Sequence of KIN10 mutant 1 (Q38997 19-271 R23A/R32A/K34A limits assumed): as the sequence (Q38997 19-271 limits assumed) above, with R5A, R14A, K16A counted along it

Sequence of KIN10 mutant 3 (Q38997 19-271 K63A/R65A/R66A/K69A/L73A limits assumed): as the sequence (Q38997 19-271 limits assumed) above, with K45A, R47A, R48A, K51A, L55A counted along it

**Q.** For `Nc1ncnc2c1ncn2[C@@H]1O[C@H](COP(=O)(O)OP(=O)(O)OP(=O)(O)O)[C@@H](O)[C@H]1O` [ATP, adenosine triphosphate], which “Kd for ATP, mutant 3 compared with WT KIN10” value (KIN10 mutant 3) is on record?
**A.** no change

**Q.** For `O=P(O)(O)OC[C@H]1O[C@H](O[C@H]2O[C@H](CO)[C@@H](O)[C@H](O)[C@H]2O)[C@H](O)[C@@H](O)[C@@H]1O` [T6P, trehalose 6-phosphate], which Kd (WT KIN10 [1]) is on record?
**A.** 28 ± 4 µM

**Q.** What about the Kd (KIN10 R66A) of the same molecule?
**A.** 40 ± 5 µM

**Q.** What about the Kd [2] of the same molecule?
**A.** 34 ± 5 µM

**Q.** And the “Kd by MST” value ([2]; KIN10 mutant 2, Table 1 series)?
**A.** no significant difference

**Q.** And the “inhibition of the plant α-catalytic subunit of SnRK1” value [3]?
**A.** specifically inhibited

**Q.** What about the Kd [4] of the same molecule?
**A.** 26 ± 6 µM

**Q.** And the “Kd by MST” value ([4]; KIN10 mutant 1, Table 1 series)?
**A.** no significant difference

**Q.** What about the “reduction of mutant 3 activation by GRIK1 in the presence of T6P” value [5] of the same molecule?
**A.** no reduction

**Q.** And the Kd [6]?
**A.** 165 ± 21 µM

**Q.** What about the “reduction of affinity of T6P binding versus WT KIN10” value ([6]; mutant 3 versus WT) of the same molecule?
**A.** fivefold

**Q.** And the IC50 (WT KIN10 [7])?
**A.** 40 µM

**Q.** And the “change of basal activity of WT KIN10 on addition of T6P” value (WT KIN10 [7]; 1 mM T6P, 50 nM KIN10, no GRIK1)?
**A.** doubling

**Q.** And the “reduction of affinity of GRIK1 for KIN10 on T6P binding” value (GRIK1-KIN10)?
**A.** threefold

**Q.** And the Kd (KIN10 K63A-R66A-R141A; Kds determined by MST, KIN10 K63A-R66A-R141A, Table 2 series)?
**A.** 143 µM

**Q.** And the “increase in Kd versus WT” value (KIN10 K63A-R66A-R141A; triple mutant K63A-R66A-R141A versus WT)?
**A.** sevenfold

**Q.** What about the Kd (KIN10 R141A) of the same molecule?
**A.** 52 ± 7 µM

**Q.** What about the “activation of mutant 2 by GRIK1 in the presence of T6P” value (KIN10 mutant 2) of the same molecule?
**A.** reduced

**Q.** What about the Kd (KIN10 K63A) of the same molecule?
**A.** 47 ± 7 µM

**Q.** What about the “increase of Kd versus WT” value (KIN10 K63A; span over the three single mutants K63A, R66A and R141A, versus WT) of the same molecule?
**A.** 1.9- to 2.5 fold

**Q.** What about the “activation of mutant 1 by GRIK1 in the presence of T6P” value (KIN10 mutant 1) of the same molecule?
**A.** reduced
